The IC50 is the concentration that inhibits the measured activity by half. A lower IC50 goes with inhibition by little substance.

Experimental findings from ChEMBL document CHEMBL1150813, “Triterpene saponins from Vietnamese ginseng (Panax vietnamensis) and their hepatocytoprotective activity” (J Nat Prod, 2001) are described below.

Some results are limits rather than exact numbers.

Format in all cases: functional
Test [1] has as its system Hepatocyte. The test is described as follows: Hepatoprotective activity in mouse hepatocytes assessed inhibition of D-galactosamine/TNFalpha-induced cell death at 50 uM administered before 30 mins of TNFalpha challenge measured after 18 hrs. The method, boiled down: (§1)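 Primary mouse hepatocytes, isolated by collagenase perfusion, were cultured in William's E medium with 10% calf serum, dexamethasone and insulin at 1.5×10^4 cells/well. TNF-α (100 ng/mL) was added 30 min later. Viability was read by MTT after 18 h. Values are mean ± SD, n = 4 (normal and control n = 8), with Student's t-test versus control.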

Test [2] relates to Hepatocyte. The test is described as follows: Hepatoprotective activity against D-galactosamine/TNFalpha-induced cell death in mouse hepatocytes assessed cell survival rate at 200 uM administered before 30 mins of TNFalpha challenge measured after 18 hrs by MTT assay. The method, boiled down: as §1
For orientation: Formazan colour is commonly taken as a measure of viable cells.

The test system of test [3] is Hepatocyte. The test can be described thus: Hepatoprotective activity in mouse hepatocytes assessed protection against D-galactosamine/TNFalpha-induced cell death at 100 uM administered before 30 mins of TNFalpha challenge measured after 18 hrs. Summed up:
as §1

Test [4] deals with Hepatocyte. The test can be described thus: Hepatoprotective activity in mouse hepatocytes assessed protection against D-galactosamine/TNFalpha-induced cell death at 50 uM administered before 30 mins of TNFalpha challenge measured after 18 hrs. The method, boiled down: as §1
In test [5] the test system is Hepatocyte. The test can be described thus: Hepatoprotective activity in mouse hepatocytes assessed inhibition of D-galactosamine/TNFalpha-induced cell death at 100 uM administered before 30 mins of TNFalpha challenge measured after 18 hrs. The method, boiled down: as §1
Test [6] concerns Hepatocyte. The test can be described thus: Hepatoprotective activity in mouse hepatocytes assessed inhibition of D-galactosamine/TNFalpha-induced cell death at 200 uM administered before 30 mins of TNFalpha challenge measured after 18 hrs. The method, boiled down:
as §1

The test system of test [7] is Hepatocyte. The test is described as follows: Hepatoprotective activity against D-galactosamine/TNFalpha-induced cell death in mouse hepatocytes assessed cell survival rate at 100 uM administered before 30 mins of TNFalpha challenge measured after 18 hrs by MTT assay. Summed up:
as §1

Test [8] has as its system Hepatocyte. The test is described as follows: Hepatoprotective activity against D-galactosamine/TNFalpha-induced cell death in mouse hepatocytes assessed cell survival rate at 50 uM administered before 30 mins of TNFalpha challenge measured after 18 hrs by MTT assay. The method, boiled down:
as §1

For test [9], the system named is Hepatocyte. The test can be described thus: Hepatoprotective activity in mouse hepatocytes assessed protection against D-galactosamine/TNFalpha-induced cell death at 200 uM administered before 30 mins of TNFalpha challenge measured after 18 hrs. Summed up:
as §1

Test [10] relates to Hepatocyte. The test is described as follows: Hepatoprotective activity in mouse hepatocytes assessed inhibition of D-galactosamine/TNFalpha-induced cell death dosed administered before 30 mins of TNFalpha challenge measured after 18 hrs. The method, boiled down: as §1

For `CC(C)=CCC[C@](C)(O[C@@H]1O[C@H](CO)[C@@H](O)[C@H](O)[C@H]1O)[C@H]1CC[C@]2(C)[C@@H]1[C@H](O)C[C@@H]1[C@@]3(C)CC[C@H](O[C@@H]4O[C@H](CO)[C@@H](O)[C@H](O)[C@H]4O[C@@H]4O[C@H](CO)[C@@H](O)[C@H](O)[C@H]4O)C(C)(C)[C@@H]3CC[C@]12C` [GINSENOSIDE RD], the “inhibition (INH)” value was 17.5% in the test with Hepatocyte [1], 19.5% with Hepatocyte [5] and 39.1% with Hepatocyte [6]. Further, the results for the Survival in the test with Hepatocyte [2], in the test on Hepatocyte [7] and in the test on Hepatocyte [8] were 41.8%, 35.9% and 35.3%, respectively. In addition, the Activity in the test on Hepatocyte [3] amounted to 8.4%; in the test with Hepatocyte [4], 7.4%; with Hepatocyte [9], 16.8%.

On to `CC(C)=CCC[C@](C)(O[C@@H]1O[C@H](CO[C@@H]2OC[C@H](O)[C@H](O)[C@H]2O)[C@@H](O)[C@H](O)[C@H]1O)[C@H]1CC[C@]2(C)[C@@H]1[C@H](O)C[C@@H]1[C@@]3(C)CC[C@H](O[C@@H]4O[C@H](CO)[C@@H](O)[C@H](O)[C@H]4O[C@@H]4O[C@H](CO)[C@@H](O)[C@H](O)[C@H]4O)C(C)(C)[C@@H]3CC[C@]12C` [GINSENOSIDE RB2], for which the “inhibition (INH)” value with Hepatocyte [1] turned out to be 22.1%; in the test with Hepatocyte [5] it was 48.8%; in the test with Hepatocyte [6], 100.8%. Also, the Survival was 60.3% with Hepatocyte [2], 44.7% in the test on Hepatocyte [7] and 36.7% in the test on Hepatocyte [8]. Moreover, the results for the Activity in the test with Hepatocyte [3], with Hepatocyte [4] and in the test on Hepatocyte [9] were 21%, 7.6% and 43.3%, respectively. The compound further showed an IC50 with Hepatocyte [10] of 105 µM.

For the compound `C=C(C)C(=O)CC[C@](C)(O[C@@H]1O[C@H](CO)[C@@H](O)[C@H](O)[C@H]1O)[C@H]1CC[C@]2(C)[C@@H]1[C@H](O)C[C@@H]1[C@@]3(C)CC[C@H](O)C(C)(C)[C@@H]3[C@@H](O[C@@H]3O[C@H](CO)[C@@H](O)[C@H](O)[C@H]3O)C[C@]12C`, the “inhibition (INH)” value with Hepatocyte [1] came to 19.2%; in the test with Hepatocyte [5], 28.3%; in the test with Hepatocyte [6] it was 48.2%. Also, the figures for the Survival in the test on Hepatocyte [2], with Hepatocyte [7] and in the test on Hepatocyte [8] were 44.3%, 38.4% and 35.6%, respectively. The results for the Activity in the test with Hepatocyte [3], with Hepatocyte [4] and in the test with Hepatocyte [9] were 12%, 8.2% and 20.5%, respectively.

As for `CO[C@@](C)(CCC=C(C)C)[C@H]1CC[C@]2(C)[C@@H]1[C@H](O)C[C@@H]1[C@@]3(C)CC[C@H](O)C(C)(C)[C@@H]3[C@@H](O[C@@H]3O[C@H](CO)[C@@H](O)[C@H](O)[C@H]3O)C[C@]12C` [GINSENOSIDE RH5], the figures for the “inhibition (INH)” value in the test on Hepatocyte [1], with Hepatocyte [5] and with Hepatocyte [6] were 23.5%, 27.9% and -24%, respectively. Moreover, in the test with Hepatocyte [4], the Activity amounted to 13.1%. The compound further showed a Survival with Hepatocyte [8] of 36.9%.

For `CC1(C)[C@@H](O[C@H]2O[C@H](C(=O)O)[C@@H](O)[C@H](O)[C@H]2O[C@@H]2O[C@H](C(=O)O)[C@@H](O)[C@H](O)[C@H]2O)CC[C@]2(C)[C@H]3C(=O)C=C4[C@@H]5C[C@@](C)(C(=O)O)CC[C@]5(C)CC[C@@]4(C)[C@]3(C)CC[C@@H]12` [GLYCYRRHIZIN], the “inhibition (INH)” value was 11% in the test with Hepatocyte [1], 11.1% in the test with Hepatocyte [5] and 20.3% with Hepatocyte [6]. Besides, the values for the Survival in the test on Hepatocyte [2], in the test on Hepatocyte [7] and with Hepatocyte [8] were 36.2%, 33.4% and 33%, respectively. Besides, the Activity with Hepatocyte [3] stood at 4.8%; with Hepatocyte [4], 1%; in the test with Hepatocyte [9], 8.7%. Besides, the IC50 with Hepatocyte [10] is greater than 200 µM.

Turning to `CC(C)=CCC[C@](C)(O[C@@H]1O[C@H](CO)[C@@H](O)[C@H](O)[C@H]1O)[C@H]1CC[C@]2(C)[C@@H]1[C@H](O)C[C@@H]1[C@@]3(C)CC[C@H](O)C(C)(C)[C@@H]3[C@@H](O[C@@H]3O[C@H](CO)[C@@H](O)[C@H](O)[C@H]3O)C[C@]12C` [GINSENOSIDE RG1], the “inhibition (INH)” value came out at 39.3% with Hepatocyte [1], 40.6% in the test with Hepatocyte [5] and 61.4% in the test with Hepatocyte [6]. For the same compound, the values for the Survival in the test with Hepatocyte [2], in the test with Hepatocyte [7] and in the test on Hepatocyte [8] were 48.3%, 42% and 41.6%, respectively. The Activity in the test with Hepatocyte [3] is recorded as 17.3%; with Hepatocyte [4], 16.7%; in the test on Hepatocyte [9] it was 26.2%. Also, the IC50 in the test on Hepatocyte [10] turned out to be 111 µM.

`CC(C)=CCC[C@](C)(O[C@@H]1O[C@H](CO[C@@H]2O[C@H](CO)[C@@H](O)[C@H](O)[C@H]2O)[C@@H](O)[C@H](O)[C@H]1O)[C@H]1CC[C@]2(C)[C@@H]1[C@H](O)C[C@@H]1[C@@]3(C)CC[C@H](O[C@@H]4O[C@H](CO)[C@@H](O)[C@H](O)[C@H]4O[C@@H]4O[C@H](CO)[C@@H](O)[C@H](O)[C@H]4O)C(C)(C)[C@@H]3CC[C@]12C` [GINSENOSIDE RB1]: the “inhibition (INH)” value in the test on Hepatocyte [1] came to 14.3%; in the test with Hepatocyte [5], 19.8%; in the test on Hepatocyte [6], 31.9%. The Survival turned out to be 39.6% with Hepatocyte [2], 36% in the test on Hepatocyte [7] and 34.4% in the test with Hepatocyte [8]. Also, the Activity in the test with Hepatocyte [3] is reported as 8.5%; in the test with Hepatocyte [4], 6%; in the test with Hepatocyte [9] it was 13.7%.

Turning to `CC(C)=CC/C=C(\C)[C@H]1CC[C@]2(C)[C@@H]1[C@H](O)C[C@@H]1[C@@]3(C)CC[C@H](O)C(C)(C)[C@@H]3[C@@H](O[C@@H]3O[C@H](CO)[C@@H](O)[C@H](O)[C@H]3O)C[C@]12C` [GINSENOSIDE RH4], the “inhibition (INH)” value was found to be 13.7% in the test on Hepatocyte [1], 50.6% with Hepatocyte [5] and 67.1% in the test with Hepatocyte [6]. Moreover, the Survival in the test with Hepatocyte [2] is given as 50%; in the test on Hepatocyte [7], 45%; in the test with Hepatocyte [8], 34%. The Activity in the test on Hepatocyte [3] is reported as 24.8%; in the test on Hepatocyte [4], 8%; in the test on Hepatocyte [9], 35.1%. For the same compound, in the test on Hepatocyte [10], the IC50 was found to be 97 µM.

For the compound `CC(C)=CCC[C@](C)(O[C@@H]1O[C@H](CO)[C@@H](O)[C@H](O)[C@H]1O)[C@H]1CC[C@]2(C)[C@@H]1[C@H](O)C[C@@H]1[C@@]3(C)CC[C@H](O)C(C)(C)[C@@H]3[C@@H](O[C@@H]3O[C@H](CO)[C@@H](O)[C@H](O)[C@H]3O[C@@H]3O[C@@H](C)[C@H](O)[C@@H](O)[C@H]3O)C[C@]12C` [GINSENOSIDE RE], the “inhibition (INH)” value is recorded as 21.1% with Hepatocyte [1], 37% in the test with Hepatocyte [5] and 74.3% in the test on Hepatocyte [6]. The Survival with Hepatocyte [2] was determined as 52.4%; in the test on Hepatocyte [7] it was 41.2%; with Hepatocyte [8] it was 36.4%. The Activity turned out to be 15.9% in the test on Hepatocyte [3], 8.9% in the test with Hepatocyte [4] and 31.9% with Hepatocyte [9]. In the test on Hepatocyte [10], this compound gave a half-inhibitory concentration (IC50) of 119 µM.

Turning to `CC1(C)O[C@](C)([C@H]2CC[C@]3(C)[C@@H]2[C@H](O)C[C@@H]2[C@@]4(C)CC[C@H](O)C(C)(C)[C@@H]4[C@@H](O[C@@H]4O[C@H](CO)[C@@H](O)[C@H](O)[C@H]4O)C[C@]23C)CC[C@H]1O` [GINSENOSIDE R10], the “inhibition (INH)” value in the test with Hepatocyte [1] is on record as 37.6%; in the test with Hepatocyte [5], 28%; in the test on Hepatocyte [6], 17.8%. For the same compound, the Survival stood at 35.2% with Hepatocyte [2], 38.3% with Hepatocyte [7] and 41.1% in the test with Hepatocyte [8]. Moreover, the results for the Activity in the test on Hepatocyte [3], in the test on Hepatocyte [4] and with Hepatocyte [9] were 12%, 16% and 7.6%, respectively.

For the compound `CC(C)=CCC[C@](C)(O[C@@H]1O[C@H](CO[C@@H]2O[C@@H](CO)[C@H](O)[C@H]2O)[C@@H](O)[C@H](O)[C@H]1O)[C@H]1CC[C@]2(C)[C@@H]1[C@H](O)C[C@@H]1[C@@]3(C)CC[C@H](O[C@@H]4O[C@H](CO)[C@@H](O)[C@H](O)[C@H]4O[C@@H]4O[C@H](CO)[C@@H](O)[C@H](O)[C@H]4O)C(C)(C)[C@@H]3CC[C@]12C` [GINSENOSIDE RC], the “inhibition (INH)” value in the test on Hepatocyte [1] is on record as 6.7%; in the test on Hepatocyte [5], 4.4%; in the test with Hepatocyte [6] it was -11.3%. Moreover, the Survival is on record as 26.7% in the test on Hepatocyte [2], 31.4% in the test with Hepatocyte [7] and 32.1% with Hepatocyte [8]. For the same compound, the results for the Activity with Hepatocyte [3] and in the test on Hepatocyte [4] were 1.9% and 3.2%, respectively.
